For series [1], the target named is T1, Insulin-degrading enzyme (Mus musculus, UniProt Q9JHR7).
T1 sequence (Q9JHR7 whole entry): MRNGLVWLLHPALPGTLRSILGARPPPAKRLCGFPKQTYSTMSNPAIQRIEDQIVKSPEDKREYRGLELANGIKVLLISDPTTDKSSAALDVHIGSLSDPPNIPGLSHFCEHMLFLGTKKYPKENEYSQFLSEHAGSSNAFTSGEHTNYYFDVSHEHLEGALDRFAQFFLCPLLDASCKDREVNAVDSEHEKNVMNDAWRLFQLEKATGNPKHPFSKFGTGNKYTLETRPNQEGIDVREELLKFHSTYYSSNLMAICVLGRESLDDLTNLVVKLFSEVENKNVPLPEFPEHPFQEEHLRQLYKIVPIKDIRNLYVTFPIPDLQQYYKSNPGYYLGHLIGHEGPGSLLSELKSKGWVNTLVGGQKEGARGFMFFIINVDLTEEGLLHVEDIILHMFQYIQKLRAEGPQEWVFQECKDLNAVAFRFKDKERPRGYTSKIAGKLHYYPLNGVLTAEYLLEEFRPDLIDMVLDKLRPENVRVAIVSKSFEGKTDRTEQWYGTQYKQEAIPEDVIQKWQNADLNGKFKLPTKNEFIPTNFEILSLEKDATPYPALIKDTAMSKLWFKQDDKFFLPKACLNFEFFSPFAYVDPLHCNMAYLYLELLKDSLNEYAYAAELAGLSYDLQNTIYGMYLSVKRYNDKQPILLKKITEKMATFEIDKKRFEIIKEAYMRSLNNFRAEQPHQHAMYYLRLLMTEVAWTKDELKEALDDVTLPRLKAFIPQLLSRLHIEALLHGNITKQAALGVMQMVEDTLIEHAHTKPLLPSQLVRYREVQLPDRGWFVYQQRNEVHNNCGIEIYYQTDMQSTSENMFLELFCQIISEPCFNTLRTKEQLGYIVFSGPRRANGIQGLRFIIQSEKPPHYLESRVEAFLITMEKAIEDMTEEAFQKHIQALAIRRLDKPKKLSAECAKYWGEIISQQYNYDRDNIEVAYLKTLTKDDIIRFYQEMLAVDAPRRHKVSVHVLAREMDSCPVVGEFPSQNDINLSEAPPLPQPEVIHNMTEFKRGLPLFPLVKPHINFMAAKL
Kind of series: Inhibition of mouse His-tagged IDE (42 to 1019 residues) using fluorophore/quencher-tagged RPPGFSAFK(Dnp)-OH peptide as substrate preincubated for 10 mins followed by substrate addition measured over 5 mins by TR-FRET assay. For orientation: Time-resolved FRET reads energy transfer from a long-lived donor to a nearby acceptor.

A short description of series [2]: Hemolytic activity against mouse RBC at 300 uM after 1 hr at 310 K. It is filed as ADME, cell-based, Erythrocyte. Conditions: mouse red blood cells (erythrocytes), read-out: Activity; call rule not given here. An outline of the steps:
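Fresh mouse red cells were washed six times and suspended at 1 × 10^8 cells/mL in PBS. Peptides at 2.3–300 μM were added for 1 h at 310 K. After centrifugation, hemoglobin in the supernatant was read at 576 nm. PBS served as 0% and 0.1% Triton X-100 as 100% lysis. Three independent experiments in duplicate.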

Series [3] has as its system HeLa. Kind of series: Cytotoxicity against human HeLa cells assessed as reduction in cell viability at <300 uM after 24 hrs at 310 K by MTT assay. It is filed as cell-based. Summed up: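 HeLa cells were grown overnight in DMEM with 10% FBS, then exposed to serial dilutions starting at 300 μM in medium with 5% FBS for 24 h at 310 K under 5% CO2. MTT was added for a further 4 h and formazan absorbance read at 490 nm. Three independent experiments in duplicate.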

Series [4] can be described thus: Drug uptake in human HeLa cells at 5 uM using FITC-labeled compound after 2 hrs at 310 K by DAPI-staining based confocal microscopy. It counts as ADME, cell-based.
A short description of series [5]: Drug uptake in human HeLa cells at 5 uM using FITC-labeled compound after 2 hrs at 310 K by trypan blue-fluorescence based FACS analysis. It counts as ADME, cell-based. Summed up:
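HeLa cells were grown overnight in DMEM with 10% FBS, then given 5 μM FITC-labelled peptide in FBS-free medium for 2 h at 310 K. Cells were washed with PBS and 0.4% trypan blue, trypsinized and washed. Mean fluorescence was measured by flow cytometry with gated cell counts. Three independent experiments.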
On the technique in general: A flow cytometer gives signals particle by particle.

Broadly, the IC50 is the concentration at which inhibition is half-maximal. A lower IC50 goes with greater potency.

Bridge positions count the residues as written; N and C are the ends. Square brackets hold non-standard residues; d marks the D form. Peptide text beside a SMILES is read from it. * marks the point of attachment. Ileψ(thiazoline)Cys = CC[C@H](C)[C@H](N)C1=N[C@H](C(=O)*)CS1; dOrn = NCCC[C@@H](N)C(=O)O Where only a bound is given, the exact number is not on record here.

Turning to `CC(C)C[C@H](NC(=O)[C@H](C)NC(=O)[C@H](CCC(=O)O)NC(=O)[C@@H]1CCCN1C(=O)[C@H]1CCCN1C(=O)[C@H](Cc1ccccc1)NC(=O)[C@H](CCCNC(=N)N)NC(=O)[C@H](Cc1c[nH]c2ccccc12)NC(=O)[C@@H](N)CCC(=O)O)C(=O)N[C@@H](Cc1ccc(O)cc1)C(N)=O`, half-maximal inhibition in series [1] (IC50) was put at 601 nM.

For the compound `CC(=O)N[C@@H](CCC(=O)O)C(=O)N[C@@H](Cc1ccccc1)C(=O)N[C@@H](CC(C)C)C(=O)N[C@@H](Cc1c[nH]c2ccccc12)C(=O)N[C@@H](C)C(=O)NCC(=O)N1CCC[C@@H]1C(=O)N1CCC[C@H]1C(=O)N[C@@H](Cc1ccc(O)cc1)C(=O)N[C@@H](C)C(=O)N[C@@H](CS)C(=O)N[C@H](C(=O)NCC(=O)N[C@@H](CCCNC(=N)N)C(=O)N[C@@H](CC(C)C)C(=O)N[C@@H](CCC(=O)O)C(N)=O)C(C)C`, in series [2], the hemolysis at 1 h, 300 µM is less than 10%. The Activity result in series [3] is reported as “Non-Toxic”.

In series [1], `CC(C)C[C@H](NC(=O)[C@H](C)NC(=O)[C@@H](N)CCC(=O)O)C(=O)N[C@@H](Cc1ccc(O)cc1)C(=O)N[C@@H](CC(C)C)C(=O)N[C@H](C(=O)N[C@@H](CS)C(=O)NCC(=O)N1CCC[C@@H]1C(=O)N1CCC[C@H]1C(=O)N[C@@H](Cc1ccccc1)C(=O)N[C@@H](CCCNC(=N)N)C(=O)N[C@@H](Cc1c[nH]c2ccccc12)C(=O)N[C@@H](CCC(=O)O)C(N)=O)C(C)C` registered an IC50 of 170 nM.

In the case of `CC(C)C[C@H](NC(=O)[C@H](C)NC(=O)[C@H](CCC(=O)O)NC(=O)CNC(=O)CNC(=O)[C@H](Cc1ccccc1)NC(=O)[C@H](CCCNC(=N)N)NC(=O)[C@H](Cc1c[nH]c2ccccc12)NC(=O)[C@@H](N)CCC(=O)O)C(=O)N[C@@H](Cc1ccc(O)cc1)C(=O)N[C@@H](CC(C)C)C(=O)N[C@H](C(=O)N[C@@H](CS)C(=O)NCC(N)=O)C(C)C` (H-EWRFGGEALYLVCG-NH2), the Drug uptake entry in series [4] and in series [5] was “Active” each time. The hemolysis at 1 h, 300 µM in series [2] was less than 10%. The compound further gave a half-maximal inhibitory concentration (IC50) in series [1] of 300 nM.

In series [1], `CC(C)C[C@H](NC(=O)[C@H](C)NC(=O)[C@@H](N)CCC(=O)O)C(=O)N[C@@H](Cc1ccc(O)cc1)C(=O)N[C@@H](CC(C)C)C(=O)N[C@H](C(=O)N[C@@H](CS)C(=O)NCC(N)=O)C(C)C` (H-EALYLVCG-NH2) came in with an IC50 of 230 nM.

In turn, `CC(C)C[C@H](NC(=O)[C@H](C)NC(=O)[C@H](CCC(=O)O)NC(=O)[C@@H]1CCCN1C(=O)[C@H]1CCCN1C(=O)[C@H](Cc1ccccc1)NC(=O)[C@@H](N)CCCNC(=N)N)C(=O)N[C@@H](Cc1ccc(O)cc1)C(=O)N[C@@H](CC(C)C)C(=O)N[C@H](C(N)=O)C(C)C` gave a concentration for half-maximal inhibition (IC50) in series [1] of more than 20000 nM.

In turn, `CC[C@H](C)[C@H](N)C1=N[C@H](C(=O)N[C@@H](CC(C)C)C(=O)N[C@H](CCC(=O)O)C(=O)N[C@H](C(=O)N[C@H]2CCCCNC(=O)[C@H](CC(N)=O)NC(=O)[C@@H](CC(=O)O)NC(=O)[C@H](Cc3cnc[nH]3)NC(=O)[C@@H](Cc3ccccc3)NC(=O)[C@H]([C@@H](C)CC)NC(=O)[C@@H](CCCN)NC2=O)[C@@H](C)CC)CS1` [BACITRACIN] ({Ileψ(thiazoline)Cys}-L[dE]IK[dOrn]I[dF]H[dD]N; lactam 4-C) gave an IC50 in series [1] of more than 200000 nM.

On to `CC(C)C[C@H](NC(=O)[C@@H]1CNC(=O)C[C@H](NC(=O)[C@H](Cc2ccccc2)NC(=O)[C@H](CCCNC(=N)N)NC(=O)[C@H](Cc2c[nH]c3ccccc23)NC(=O)[C@@H](N)CCC(=O)O)C(=O)NCC(=O)NCC(=O)NCC(=O)N2CCC[C@@H]2C(=O)N2CCC[C@H]2C(=O)N[C@@H](CCC(=O)O)C(=O)N1)C(=O)N[C@@H](Cc1ccc(O)cc1)C(=O)N[C@@H](CC(C)C)C(=O)N[C@H](C(=O)N[C@@H](CS)C(=O)NCC(N)=O)C(C)C`, for which the Drug uptake result in series [4] and in series [5] was “Active” each time. Half-maximal inhibition in series [1] (IC50) required 44 nM.

In series [1], `CC(C)C[C@H](NC(=O)[C@H](C)NC(=O)[C@H](CCC(=O)O)NC(=O)[C@@H]1CCCN1C(=O)[C@H]1CCCN1C(=O)[C@H](Cc1ccccc1)NC(=O)[C@@H](N)CCCNC(=N)N)C(=O)N[C@@H](Cc1ccc(O)cc1)C(N)=O` yielded an IC50 of more than 20000 nM.

`CC(C)C[C@H](NC(=O)[C@@H]1CSC[C@H](NC(=O)[C@H](Cc2ccccc2)NC(=O)[C@H](CCCNC(=N)N)NC(=O)[C@H](Cc2c[nH]c3ccccc23)NC(=O)[C@@H](N)CCC(=O)O)C(=O)NCC(=O)NCC(=O)NCC(=O)N2CCC[C@@H]2C(=O)N2CCC[C@H]2C(=O)N[C@@H](CCC(=O)O)C(=O)N1)C(=O)N[C@@H](Cc1ccc(O)cc1)C(=O)N[C@@H](CC(C)C)C(=O)N[C@H](C(=O)N[C@H](CS)C(=O)NCC(N)=O)C(C)C` gave an IC50 in series [1] of 77 nM.

For the compound `CC(C)C[C@H](NC(=O)[C@@H]1CSC[C@H](NC(=O)[C@H](Cc2ccccc2)NC(=O)[C@H](CCCNC(=N)N)NC(=O)[C@H](Cc2c[nH]c3ccccc23)NC(=O)[C@@H](N)CCC(=O)O)C(=O)NCC(=O)N2CCC[C@@H]2C(=O)N2CCC[C@H]2C(=O)N[C@@H](CCC(=O)O)C(=O)N1)C(=O)N[C@@H](Cc1ccc(O)cc1)C(=O)N[C@@H](CC(C)C)C(=O)N[C@H](C(=O)N[C@H](CS)C(=O)NCC(N)=O)C(C)C`, inhibition in series [1] was half-maximal at 60 nM (IC50).

Turning to `CC(C)C[C@H](NC(=O)[C@H](C)NC(=O)[C@H](CCC(=O)O)NC(=O)[C@@H]1CCCN1C(=O)[C@H]1CCCN1C(=O)[C@H](Cc1ccccc1)NC(=O)[C@H](CCCNC(=N)N)NC(=O)[C@H](Cc1c[nH]c2ccccc12)NC(=O)[C@@H](N)CCC(=O)O)C(=O)N[C@@H](Cc1ccc(O)cc1)C(=O)N[C@@H](CC(C)C)C(=O)N[C@H](C(=O)N[C@H](CS)C(=O)NCC(N)=O)C(C)C`, the Drug uptake result in series [4] and in series [5] was “Active” in each case. The half-maximal inhibitory concentration (IC50) in series [1] came out at 74 nM.

As for `CC(C)C[C@H](NC(=O)[C@H](C)NC(=O)[C@H](CCC(=O)O)NC(=O)[C@@H]1CCCN1C(=O)[C@H]1CCCN1C(=O)[C@H](Cc1ccccc1)NC(=O)[C@H](CCCNC(=N)N)NC(=O)[C@H](Cc1c[nH]c2ccccc12)NC(=O)[C@@H](N)CCC(=O)O)C(=O)N[C@@H](Cc1ccc(O)cc1)C(=O)N[C@@H](CC(C)C)C(=O)N[C@H](C(N)=O)C(C)C`, in series [1], the IC50 turned out to be 86 nM.

The record behind these values is ChEMBL document CHEMBL4196173, “Stabilized β-Hairpin Peptide Inhibits Insulin Degrading Enzyme” (J Med Chem, 2018).
